The source of these data is paper PMC7501955 (Drug Design, Development and Therapy, 2020).

Each structure is given as a SMILES string.

This experiment concerns duck HBV (DHBV). Kind of experiment: Antiviral efficacy in a duck HBV model, serum DHBV DNA by quantitative PCR. In kind it is in vivo, Pekin ducklings. As to conditions: DHBV-infected ducks, 50 mg/kg 3TC; for Serum DHBV DNA: P<0.001. In short, it runs like this: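 Pekin ducklings were infected with DHBV-positive duck serum and assayed for DNA load 7 days later (T0). Groups of five received test compound at 25, 50 or 100 mg/kg by oral gavage for 14 days. Controls were saline (negative) and 3TC 50 mg/kg once daily (positive). Serum DHBV DNA was measured by qPCR on treatment days 0, 7, 14 and 3 days after stopping; mean ± SD.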

Turning to `Nc1ccn([C@@H]2CS[C@H](CO)O2)c(=O)n1` [3TC, lamivudine], for the setting “T7”, the “Reduction of serum DHBV DNA compared to vehicle controls” value was “up to 2 log10”. Also, the “Serum DHBV DNA” value by setting is: (T7 (day 7 of treatment)) “significantly inhibited”; (T14 (day 14 of treatment)) “significantly inhibited”.
